Compound activity deposited in PubChem by The Scripps Research Institute Molecular Screening Center.
Sampled rows, rich in hits. Any-hit rate of the full collection: about 2.3%.
PLC-beta3 inh = blocks human PLC-beta3 enzyme activity | Purified PLC-beta3, fluorogenic substrate, fluorescence | actives 0.18% (n = 370,000) | inhibition, % at 12.2 µM | AID 720704; in the data active = inhibition above about 11%;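 also: 0% = median of compound wells on plate and 100% = full blocker control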
DDE Tn7 FP inh = disrupts Tn7 cyclic peptide binding to fibrin D-Dimer-E complex; FP displacement of FITC-Tn7 peptide from fibrin DD(E); 0% = median of compound wells per plate; AID 720508; actives 0.13% (n = 370,000); inhibition, % at 8.3 µM;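 active = inhibition above the mean of compounds falling within the control limits plus 3 SD of them, cut at about 14% in these data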;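 also: 0% = plate median of compound wells and 100% = 10 µM Aha-Tn7 peptide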
Target sequence (P02675 whole entry, looked up): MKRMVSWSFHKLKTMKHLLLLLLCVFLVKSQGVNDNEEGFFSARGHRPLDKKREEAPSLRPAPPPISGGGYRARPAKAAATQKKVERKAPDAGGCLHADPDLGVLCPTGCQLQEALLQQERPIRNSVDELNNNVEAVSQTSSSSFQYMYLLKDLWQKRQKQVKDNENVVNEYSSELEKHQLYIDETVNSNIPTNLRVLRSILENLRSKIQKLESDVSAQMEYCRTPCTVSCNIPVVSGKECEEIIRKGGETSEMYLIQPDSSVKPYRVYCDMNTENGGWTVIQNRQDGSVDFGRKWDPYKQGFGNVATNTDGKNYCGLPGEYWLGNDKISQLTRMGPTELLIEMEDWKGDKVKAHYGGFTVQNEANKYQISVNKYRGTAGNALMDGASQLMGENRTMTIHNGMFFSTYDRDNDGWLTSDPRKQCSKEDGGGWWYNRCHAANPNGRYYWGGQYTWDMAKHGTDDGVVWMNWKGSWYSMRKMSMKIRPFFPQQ
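System: human fibrin DD(E); quantity: Fibrin-DD(E) at 2 µM final; also added: fluorescent Tn7 probe at 0.1 µM; compound dosing: single nominal test concentration of 8.3 µM per compound; schedule: 10 min preincubation, 3 h with tracer, room temperature; detection: fluorescence polarization of the labelled Tn7 tracer; repeats: one replicate per compound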
ADAM10 inh = ADAM10 inhibition, QFRET primary screen. inhibition, % at 7 µM. recombinant ADAM10, EDANS/DABCYL FRET peptide cleavage, 3 h. actives 0.62% (n = 370,000). O14672;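 active = inhibition above a per-campaign cutoff equal to the mean of compounds falling between control-based bounds plus 3 SD, cut at about 20% in these data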;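 also: 0% = DMSO wells while the 100% control is not disclosed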
PLC-gamma1 inh = inhibitors of human phospholipase C gamma1; P19174; inhibition, % at 12.2 µM; actives 0.84% (n = 370,000); purified PLC-gamma1, fluorogenic substrate, fluorescence; in the data active = inhibition above about 9.5%
Tn6 DDE FP = disrupts Tn6 cyclic peptide binding to fibrin D-Dimer-E complex; P02675; Fibrin DD(E) TRITC-Tn6 fluorescence polarization displacement; inhibition, % at 8.3 µM; actives 0.21% (n = 370,000); AID 720509;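 active = inhibition above a per-campaign cutoff: mean of compounds within control limits plus 3 SD, cut at about 15% in these data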;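 also: 0% = median of all compound wells on the plate and 100% = blocking peptide control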
ADAM17 inh = ADAM17 inhibition, QFRET primary screen; P78536; recombinant ADAM17, EDANS/DABCYL FRET peptide cleavage; inhibition, % at 6.95 µM; actives 0.83% (n = 370,000); AID 720648;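 active = inhibition above the mean of compounds lying between control limits plus 3 SD, set per campaign, cut at about 8.5% in these data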;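 also: 0% = DMSO-only wells as the low control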
ADAM10 confirm = human ADAM10 inhibition, confirmation | AID 743208 | ADAM10 QFRET peptide cleavage, EDANS fluorescence | inhibition, % at 6.95 µM | actives 1% (n = 2,100) | shares compounds with ADAM10 inh;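 active = inhibition above about 20% chosen separately for each screening run, limit read from the data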;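 also: 0% = DMSO wells and 100% = marimastat wells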
ADAM17 counter = counter-screen for ADAM10 exosite inhibitors: inhibitors of human ADAM17 | actives 0.5% (n = 2,100) | AID 743214 | inhibition, % at 6.95 µM | ADAM17 QFRET peptide cleavage, EDANS fluorescence | shares compounds with ADAM10 inh;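 active = mean triplicate inhibition above the solvent-only control wells' mean plus 3 SD, cut at about 12% in these data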;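 also: 0% = DMSO wells and 100% = marimastat wells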
ADAM10 ctr = counter-screen for ADAM17 exosite inhibitors: inhibitors of human ADAM10 | shares compounds with ADAM17 inh | recombinant ADAM10, EDANS/DABCYL FRET peptide cleavage, 3 h | inhibition, % at 6.95 µM | actives 47% (n = 2,900);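 active = mean inhibition over the triplicate runs exceeds the activity threshold set in the earlier primary screen, cut at about 20% in these data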;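 also: 0% = DMSO wells and 100% = marimastat wells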
ADAM17 confirm = confirmation of inhibitors of human ADAM17. recombinant ADAM17, EDANS/DABCYL QFRET peptide cleavage. AID 743257. actives 65% (n = 2,900). inhibition, % at 6.95 µM. shares compounds with ADAM17 inh;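 active = mean inhibition across replicates above the hit cutoff set in the primary screen, cut at about 8.5% in these data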;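 also: 0% = DMSO wells and 100% = marimastat wells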
* = called active by the depositor; · = no result given.

SMILES | PLC-beta3 inh | DDE Tn7 FP inh | ADAM10 inh | PLC-gamma1 inh | Tn6 DDE FP | ADAM17 inh | ADAM10 confirm | ADAM17 counter | ADAM10 ctr | ADAM17 confirm
COCCCNC(=O)C[C@H]1C[C@@]2(C(=O)OC)C(=C[C@H](COCc3ccccc3)O[C@@H]2C)N(Cc2ccc(Cl)cc2Cl)C1=O | 2 | -1 | 7 | 0 | 2 | 3 | · | · | · | ·
CCOC(=O)N1CCC(n2c(SCC(=O)NCc3ccccc3)nc3ccccc3c2=O)CC1 | 0 | 4 | -2 | 2 | -11 | -4 | · | · | · | ·
COc1ccc(N=C2SC(CC(=O)Nc3cccc(Cl)c3)C(=O)N2Cc2ccco2)cc1 (centres undefined) | 6 | -2 | 21* | 7 | -15 | 14* | 9 | 3 | 23* | 16*
CC(C)(C)c1ccc(OCCC(=O)Nc2cccc(S(=O)(=O)N3CCCC3)c2)cc1 | 0 | -3 | 22* | 5 | -2 | 8.9* | 10 | 3 | 37* | 23*
O=C(COc1ccc2ccccc2c1)NCCNC(=O)COc1ccc2ccccc2c1 | 0 | 0 | -2 | 4 | 6 | -1 | · | · | · | ·
COc1ccccc1/C(C)=N/Oc1cc(N)cc([N+](=O)[O-])c1 | -11 | -4 | 27* | 3 | 5 | 15* | 4 | 2 | 14 | 9.8*
Cc1cc(C)cc(C(=O)OCCCN(C)C2CN(Cc3cn(Cc4ccc([N+](=O)[O-])cc4)nn3)S(=O)(=O)C2)c1 (centres undefined) | 0 | 9 | -1 | 0 | -3 | 0 | · | · | · | ·
COc1ccc(Cn2c(NC(=O)c3ccccc3)nc(Cc3ccccc3)c2-c2ccccc2)c(OC)c1 | -23 | -2 | -5 | -14 | -4 | 3 | · | · | · | ·
CCOC(=O)[C@@]12CN(C(=O)OC(C)(C)C)CC=C1N(Cc1ccc(OC)cc1)C(=O)[C@H]2CC(=O)NCc1cccs1 | 3 | -3 | 6 | 2 | 1 | 1 | · | · | · | ·
CCOc1ccccc1NC(=O)COC(=O)C(CC)c1ccccc1 (centres undefined) | 6 | -1 | 22* | 3 | -1 | 11* | 2 | 0 | 16 | 5
Cn1c(SCCc2ccccc2)nnc1-c1ccco1 | -2 | 5 | -15 | 1 | -4 | -5 | · | · | · | ·
O=C1c2ccccc2C(=O)N1CCCCN(C(=O)c1cccc([N+](=O)[O-])c1)c1ccc(Cl)cc1 | 9 | -6 | 26* | 6 | -8 | 10* | 5 | 2 | 30* | 14*
N#CCCn1nc(-c2ccc([N+](=O)[O-])cc2)cc1Nc1ccccc1NC(=O)C(F)(F)F | 7 | -5 | 36* | 7 | -1 | 20* | 0 | 0 | 16 | 9.5*
COc1ccc(CN(CCN2CCOCC2)C(=O)c2ccc(F)cc2F)cc1OC | 1 | 6 | -4 | -3 | 0 | -1 | · | · | · | ·
Cc1ccccc1NS(=O)(=O)c1cc(C(=O)Nc2cccc([N+](=O)[O-])c2)ccc1C | 1 | 2 | 27* | 2 | -6 | 11* | 6 | 2 | 36* | 22*
O=C(OCCCCSc1nnc(-c2cccc3ccccc23)o1)c1ccc(F)cc1 | -8 | 0 | -68 | -5 | 2 | -12 | · | · | · | ·
O=C(CNc1cccc(S(=O)(=O)N2CCCCC2)c1)Nc1ccc(C(F)(F)F)cc1 | 11 | -2 | 28* | 7 | 1 | 10* | 3 | 1 | 13 | 7
